Data as given in ChEMBL document CHEMBL1240480, “Design, synthesis and biological evaluation of L-dopa amide derivatives as potential prodrugs for the treatment of Parkinson's disease” (Eur J Med Chem, 2010).
Blank lines part the entries; values can stand above or below the molecule they belong to.

How the values were obtained:
Rattus norvegicus [1] = experiment: Antiparkinsonian activity in 6-hydroxydopamine lesioned Wistar rat assessed as number of rotation per 10 mins at 12.5 mg/kg, po; format: functional
Outline: (§1)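 Rotometer assay in unilaterally 6-OHDA-lesioned male Wistar rats (apomorphine-confirmed, >6 turns/min). Benserazide 10 mg/kg was given, followed by compound at 63.4 µmol/kg ip or po in saline (n=4–8 per treatment). Rotations were recorded per 10 min for 240 min. Peak (maximum) rotations per 10 min were taken and expressed relative to L-dopa.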

Rattus norvegicus [2] = experiment: Antiparkinsonian activity in 6-hydroxydopamine lesioned Wistar rat assessed as duration of rotation per 10 mins at 12.5 mg/kg, ip; format: functional; details: route intraperitoneal
Outline: (§2)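 The 6-OHDA-lesioned male Wistar rats were apomorphine-screened (>6 turns/min) and given benserazide 10 mg/kg, then a saline-vehicle dose of 63.4 µmol/kg ip or po (n=4–8). Rotations were counted per 10 min for 4 h. Duration of activity was the time turning >10 turns per 10 min, expressed as % of the L-dopa effect.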

Rattus norvegicus [3] = experiment: Antiparkinsonian activity in 6-hydroxydopamine lesioned Wistar rat assessed as area under curve measured as number of rotation per 10 mins at 12.5 mg/kg, ip; format: functional; details: route intraperitoneal
Outline: (§3)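 Male Wistar rats were given desipramine (25 mg/kg ip) and then a unilateral 6-OHDA injection (8 µg free base) into the left medial forebrain bundle. Lesions were confirmed ≥2 weeks later by apomorphine (0.5 mg/kg sc), accepting rats with >6 turns/min. Rats (n=4–8) received benserazide 10 mg/kg and 30 min basal recording, then drug at 63.4 µmol/kg ip or po in saline. Contraversive rotations were counted per 10 min over 240 min. AUC was calculated and expressed as % of the L-dopa effect.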

Rattus norvegicus [4] = experiment: Antiparkinsonian activity in 6-hydroxydopamine lesioned Wistar rat assessed as number of rotation per 10 mins at 12.5 mg/kg, ip; format: functional; details: route intraperitoneal; outline: as §1
Rattus norvegicus [5] = experiment: Antiparkinsonian activity in 6-hydroxydopamine lesioned Wistar rat assessed as duration of rotation per 10 mins at 12.5 mg/kg, po; format: functional; outline: as §2
Rattus norvegicus [6] = experiment: Antiparkinsonian activity in 6-hydroxydopamine lesioned Wistar rat assessed as area under curve measured as number of rotation per 10 mins at 12.5 mg/kg, po; format: functional; outline: as §3
Rattus norvegicus [7] = experiment: Cmax in Wistar rat at 14.8 mg/kg, po assessed as L-dopa level; format: ADME, organism-based; parameters: dose 14.8 mg/kg, route oral; details: in vivo
Outline: (§4)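 Naïve male Wistar rats (250–500 g), fasted overnight, dosed orally in 0.9% saline with benserazide (10 mg/kg) at dose equivalent to 12.5 mg/kg L-dopa. Heparinised tail-vein blood at various times; plasma extracted with 20% TFA in 10 mM metabisulphite with warfarin internal standard; L-dopa quantified by LC-MS/MS (positive ESI) against plasma standard curve 0.39–50 µM.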

Rattus norvegicus [8] = experiment: Antiparkinsonian activity in 6-hydroxydopamine lesioned Wistar rat assessed as number of rotation per 10 mins at 14.74 mg/kg, ip; format: functional; details: route intraperitoneal; outline: as §1
Rattus norvegicus [9] = experiment: AUC (0 to 4 hrs) in Wistar rat at 14.8 mg/kg, po assessed as L-dopa level; format: ADME, organism-based, Plasma; parameters: time < 4 hr, dose 14.8 mg/kg, route oral; details: in vivo
Outline: (§5)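 Naïve male Wistar rats (250–500 g), fasted overnight, dosed with compound in 0.9% saline together with benserazide (10 mg/kg), at a dose molar-equivalent to 12.5 mg/kg L-dopa. Heparinised tail-vein blood was sampled at intervals and the plasma stored at −80 °C. L-dopa was extracted with 20% TFA/10 mM metabisulphite plus warfarin internal standard and quantified by LC-MS/MS (positive ESI) against plasma standard curves.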

Rattus norvegicus [10] = experiment: Antiparkinsonian activity in 6-hydroxydopamine lesioned Wistar rat assessed as area under curve measured as number of rotation per 10 mins at 14.74 mg/kg, po; format: functional; outline: as §3
Rattus norvegicus [11] = experiment: Antiparkinsonian activity in 6-hydroxydopamine lesioned Wistar rat assessed as duration of rotation per 10 mins at 14.74 mg/kg, ip; format: functional; details: route intraperitoneal; outline: as §2
Rattus norvegicus [12] = experiment: Antiparkinsonian activity in 6-hydroxydopamine lesioned Wistar rat assessed as number of rotation per 10 mins at 14.74 mg/kg, po; format: functional; outline: as §1
Rattus norvegicus [13] = experiment: Apparent half life in Wistar rat at 14.8 mg/kg, po assessed as L-dopa level; format: ADME, organism-based; parameters: dose 14.8 mg/kg, route oral; details: in vivo; outline: as §4
Rattus norvegicus [14] = experiment: Antiparkinsonian activity in 6-hydroxydopamine lesioned Wistar rat assessed as area under curve measured as number of rotation per 10 mins at 14.74 mg/kg, ip; format: functional; details: route intraperitoneal; outline: as §3
Rattus norvegicus [15] = experiment: Antiparkinsonian activity in 6-hydroxydopamine lesioned Wistar rat assessed as duration of rotation per 10 mins at 14.74 mg/kg, po; format: functional; outline: as §2
Rattus norvegicus [16] = experiment: Antiparkinsonian activity in 6-hydroxydopamine lesioned Wistar rat assessed as area under curve measured as number of rotation per 10 mins at 22.75 mg/kg, po; format: functional; outline: as §3
Rattus norvegicus [17] = experiment: Antiparkinsonian activity in 6-hydroxydopamine lesioned Wistar rat assessed as duration of rotation per 10 mins at 22.75 mg/kg, po; format: functional; outline: as §2
Rattus norvegicus [18] = experiment: Antiparkinsonian activity in 6-hydroxydopamine lesioned Wistar rat assessed as number of rotation per 10 mins at 22.75 mg/kg, po; format: functional
Rattus norvegicus [19] = experiment: Antiparkinsonian activity in 6-hydroxydopamine lesioned Wistar rat assessed as number of rotation per 10 mins at 15.64 mg/kg, po; format: functional; outline: as §1
Rattus norvegicus [20] = experiment: Antiparkinsonian activity in 6-hydroxydopamine lesioned Wistar rat assessed as area under curve measured as number of rotation per 10 mins at 15.64 mg/kg, po; format: functional; outline: as §3
Rattus norvegicus [21] = experiment: Antiparkinsonian activity in 6-hydroxydopamine lesioned Wistar rat assessed as duration of rotation per 10 mins at 15.64 mg/kg, po; format: functional; outline: as §2
Rattus norvegicus [22] = experiment: Antiparkinsonian activity in 6-hydroxydopamine lesioned Wistar rat assessed as number of rotation per 10 mins at 15.64 mg/kg, ip; format: functional; details: route intraperitoneal; outline: as §1
Rattus norvegicus [23] = experiment: Antiparkinsonian activity in 6-hydroxydopamine lesioned Wistar rat assessed as area under curve measured as number of rotation per 10 mins at 15.64 mg/kg, ip; format: functional; details: route intraperitoneal; outline: as §3
Rattus norvegicus [24] = experiment: Antiparkinsonian activity in 6-hydroxydopamine lesioned Wistar rat assessed as duration of rotation per 10 mins at 15.64 mg/kg, ip; format: functional; details: route intraperitoneal; outline: as §2
Rattus norvegicus [25] = experiment: Antiparkinsonian activity in 6-hydroxydopamine lesioned Wistar rat assessed as number of rotation per 10 mins at 20.1 mg/kg, ip; format: functional; details: route intraperitoneal; outline: as §1
Rattus norvegicus [26] = experiment: Cmax in Wistar rat at 20.1 mg/kg, po assessed as L-dopa level; format: ADME, organism-based; parameters: dose 20.1 mg/kg, route oral; details: in vivo; outline: as §4
Rattus norvegicus [27] = experiment: Antiparkinsonian activity in 6-hydroxydopamine lesioned Wistar rat assessed as duration of rotation per 10 mins at 20.1 mg/kg, ip; format: functional; details: route intraperitoneal; outline: as §2
Rattus norvegicus [28] = experiment: Antiparkinsonian activity in 6-hydroxydopamine lesioned Wistar rat assessed as area under curve measured as number of rotation per 10 mins at 20.1 mg/kg, ip; format: functional; details: route intraperitoneal; outline: as §3
Rattus norvegicus [29] = experiment: Apparent half life in Wistar rat at 20.1 mg/kg, po assessed as L-dopa level; format: ADME, organism-based; parameters: dose 20.1 mg/kg, route oral; details: in vivo; outline: as §4
Rattus norvegicus [30] = experiment: AUC (0 to 4 hrs) in Wistar rat at 20.1 mg/kg, po assessed as L-dopa level; format: ADME, organism-based, Plasma; parameters: time < 4 hr, dose 20.1 mg/kg, route oral; details: in vivo; outline: as §5
Rattus norvegicus [31] = experiment: Antiparkinsonian activity in 6-hydroxydopamine lesioned Wistar rat assessed as number of rotation per 10 mins at 20.1 mg/kg, po; format: functional; outline: as §1
Rattus norvegicus [32] = experiment: Antiparkinsonian activity in 6-hydroxydopamine lesioned Wistar rat assessed as area under curve measured as number of rotation per 10 mins at 20.1 mg/kg, po; format: functional; outline: as §3
Rattus norvegicus [33] = experiment: Antiparkinsonian activity in 6-hydroxydopamine lesioned Wistar rat assessed as duration of rotation per 10 mins at 20.1 mg/kg, po; format: functional; outline: as §2
Rattus norvegicus [34] = experiment: Antiparkinsonian activity in 6-hydroxydopamine lesioned Wistar rat assessed as area under curve measured as number of rotation per 10 mins at 21.81 mg/kg, po; format: functional; outline: as §3
Rattus norvegicus [35] = experiment: Antiparkinsonian activity in 6-hydroxydopamine lesioned Wistar rat assessed as duration of rotation per 10 mins at 21.81 mg/kg, po; format: functional; outline: as §2
Rattus norvegicus [36] = experiment: Antiparkinsonian activity in 6-hydroxydopamine lesioned Wistar rat assessed as number of rotation per 10 mins at 21.81 mg/kg, po; format: functional
Rattus norvegicus [37] = experiment: Antiparkinsonian activity in 6-hydroxydopamine lesioned Wistar rat assessed as area under curve measured as number of rotation per 10 mins at 20.97 mg/kg, po; format: functional; outline: as §3
Rattus norvegicus [38] = experiment: Antiparkinsonian activity in 6-hydroxydopamine lesioned Wistar rat assessed as number of rotation per 10 mins at 20.97 mg/kg, po; format: functional; outline: as §1
Rattus norvegicus [39] = experiment: Antiparkinsonian activity in 6-hydroxydopamine lesioned Wistar rat assessed as duration of rotation per 10 mins at 20.97 mg/kg, po; format: functional; outline: as §2

SMILES: N[C@@H](Cc1ccc(O)c(O)c1)C(=O)O [LEVODOPA]
Activity (Rattus norvegicus [1]): 71
Time (Rattus norvegicus [2]): 160 min
Activity (Rattus norvegicus [3]): 1021
Activity (Rattus norvegicus [4]): 104
Time (Rattus norvegicus [5]): 119 min
Activity (Rattus norvegicus [6]): 522

Cmax (Rattus norvegicus [7]): 2.203 µg/mL
AUC (Rattus norvegicus [9]): 256 µg·min/mL
t1/2 (Rattus norvegicus [13]): 0.867 h
SMILES: Cl.NC(=O)[C@@H](N)Cc1ccc(O)c(O)c1
Activity (Rattus norvegicus [8]): 144
Activity (Rattus norvegicus [10]): 612
Time (Rattus norvegicus [11]): 155 min
Activity (Rattus norvegicus [12]): 105
Activity (Rattus norvegicus [14]): 1186
Time (Rattus norvegicus [15]): 103 min

SMILES: CC(=O)Oc1ccc(C[C@H](N)C(=O)NC(C)C)cc1OC(C)=O.Cl
Activity (Rattus norvegicus [16]): 26
Time (Rattus norvegicus [17]): 0 min
Activity (Rattus norvegicus [18]): 2

SMILES: CNC(=O)[C@@H](N)Cc1ccc(O)c(O)c1.Cl
Activity (Rattus norvegicus [19]): 5
Activity (Rattus norvegicus [20]): 29
Time (Rattus norvegicus [21]): 10 min
Activity (Rattus norvegicus [22]): 2
Activity (Rattus norvegicus [23]): 16
Time (Rattus norvegicus [24]): 0 min

Cmax (Rattus norvegicus [26]): 1.746 µg/mL
t1/2 (Rattus norvegicus [29]): 1.62 h
AUC (Rattus norvegicus [30]): 245 µg·min/mL
SMILES: CC(=O)Oc1ccc(C[C@H](N)C(N)=O)cc1OC(C)=O.Cl
Activity (Rattus norvegicus [25]): 69
Time (Rattus norvegicus [27]): 140 min
Activity (Rattus norvegicus [28]): 838
Activity (Rattus norvegicus [31]): 107
Activity (Rattus norvegicus [32]): 1085
Time (Rattus norvegicus [33]): 147 min

SMILES: CC(=O)Oc1ccc(C[C@H](N)C(=O)N(C)C)cc1OC(C)=O.Cl
Activity (Rattus norvegicus [34]): 26
Time (Rattus norvegicus [35]): 0 min
Activity (Rattus norvegicus [36]): 1

SMILES: CNC(=O)[C@@H](N)Cc1ccc(OC(C)=O)c(OC(C)=O)c1.Cl
Activity (Rattus norvegicus [37]): 26
Activity (Rattus norvegicus [38]): 1
Time (Rattus norvegicus [39]): 0 min
